Here are results for five molecules from ChEMBL document CHEMBL5252557.

Assay [1] has as its target Angiotensin-converting enzyme 2 (Homo sapiens, UniProt Q9BYF1). The assay can be described thus: Inhibition of his-tagged SARS-COV2 S-RBD binding to C-terminal Fc-tagged human ACE2 expressed in HEK293 cells incubated for 2 hrs by Alphascreen assay. The class given is cell-based. The method in brief:
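ACE2-Fc (2 nM) with His-tagged spike RBD, Wuhan variant (5 nM), plus protein A acceptor and nickel chelate donor beads (5 μg/mL each), in 20 mM Tris pH 7.4, 150 mM KCl, 0.05% CHAPS. Compounds added from 100× DMSO dilutions, in duplicate. 2 h at room temperature, then luminescence read. 100% = signal without RBD; 0% = both proteins plus DMSO.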
A general note: In Alpha technology, singlet oxygen from a donor bead excites a nearby acceptor bead.

Assay [2] concerns the target Programmed cell death protein 1/Programmed cell death 1 ligand 1 (Homo sapiens, UniProt Q15116+Q9NZQ7). Briefly: Inhibition of C-terminal his tagged human PD-1/human Fc tagged PDL-1 interaction expressed in HEK293 cells incubated for 2 hrs AlphaScreen assay. The class given is cell-based.
The species entered for a further assay is Homo sapiens. Briefly: Selectivity index, ratio of IC50 for his tagged human PD-1/human Fc tagged PDL-1 interaction to IC50 for his-tagged FC tagged SARS-COV2 S-RBD binding to ACE2 (unknown origin).

Bounds are passed on as bounds.

Chain of Angiotensin-converting enzyme 2 (Q9BYF1 whole entry): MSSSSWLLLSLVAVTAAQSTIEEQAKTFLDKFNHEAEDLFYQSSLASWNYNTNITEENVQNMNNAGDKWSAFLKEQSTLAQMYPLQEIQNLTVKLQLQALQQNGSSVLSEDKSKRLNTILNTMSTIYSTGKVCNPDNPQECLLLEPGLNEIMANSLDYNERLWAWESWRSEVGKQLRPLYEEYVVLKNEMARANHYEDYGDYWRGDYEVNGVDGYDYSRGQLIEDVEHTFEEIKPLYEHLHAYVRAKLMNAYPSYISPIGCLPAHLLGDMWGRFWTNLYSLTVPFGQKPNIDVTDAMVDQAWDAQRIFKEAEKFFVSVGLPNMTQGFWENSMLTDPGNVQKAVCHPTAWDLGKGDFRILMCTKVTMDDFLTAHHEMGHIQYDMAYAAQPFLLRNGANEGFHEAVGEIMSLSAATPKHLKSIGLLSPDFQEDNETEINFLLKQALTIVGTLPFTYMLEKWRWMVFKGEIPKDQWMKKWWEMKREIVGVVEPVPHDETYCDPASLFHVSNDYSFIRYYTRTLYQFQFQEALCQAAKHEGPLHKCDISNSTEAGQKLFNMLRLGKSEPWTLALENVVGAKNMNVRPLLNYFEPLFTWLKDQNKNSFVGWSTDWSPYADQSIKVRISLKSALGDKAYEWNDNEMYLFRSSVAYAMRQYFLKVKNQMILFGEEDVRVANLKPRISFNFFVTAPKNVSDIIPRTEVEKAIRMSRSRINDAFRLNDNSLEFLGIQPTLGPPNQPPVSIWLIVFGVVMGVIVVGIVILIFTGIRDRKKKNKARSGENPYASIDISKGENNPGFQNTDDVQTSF
Chain of Programmed cell death protein 1/Programmed cell death 1 ligand 1 (Q15116 whole entry): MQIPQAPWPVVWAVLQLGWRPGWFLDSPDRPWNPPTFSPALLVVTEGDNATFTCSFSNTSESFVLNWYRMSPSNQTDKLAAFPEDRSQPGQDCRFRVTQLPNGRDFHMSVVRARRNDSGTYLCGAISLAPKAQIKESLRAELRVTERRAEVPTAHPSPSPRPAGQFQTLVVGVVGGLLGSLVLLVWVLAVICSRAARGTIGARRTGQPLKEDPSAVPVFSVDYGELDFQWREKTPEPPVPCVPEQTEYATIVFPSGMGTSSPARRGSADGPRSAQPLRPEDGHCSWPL
Chain of Programmed cell death protein 1/Programmed cell death 1 ligand 1 (Q9NZQ7 whole entry): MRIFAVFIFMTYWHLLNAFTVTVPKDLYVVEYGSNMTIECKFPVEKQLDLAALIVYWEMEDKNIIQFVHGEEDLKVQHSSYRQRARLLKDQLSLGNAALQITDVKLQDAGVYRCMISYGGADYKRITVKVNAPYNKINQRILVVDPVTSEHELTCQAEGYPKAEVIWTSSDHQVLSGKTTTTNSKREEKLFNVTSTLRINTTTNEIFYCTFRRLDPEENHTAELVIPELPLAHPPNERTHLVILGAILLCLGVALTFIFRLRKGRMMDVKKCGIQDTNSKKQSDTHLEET

By IC50 is commonly meant the concentration that inhibits the measured activity by half. A lower IC50 goes with greater potency. With `Oc1ccc([C@@H]2c3c(O)cc(O)cc3[C@@H]3c4c(cc(O)cc4[C@H]2[C@@H]2c4cc(O)cc5c4[C@@H](c4cc(O)cc(O)c4[C@H]2c2ccc(O)cc2)[C@H](c2ccc(O)cc2)O5)O[C@H]3c2ccc(O)cc2)cc1`, the IC50 in assay [1] stood at 0.25 µM.

As to `COc1cc(OC(C)=O)cc2c1OC(C)(CCC1=C(C)CCCC1(C)C)C=C2` (configuration not stated), the IC50 is 66 µM in assay [2] and 63 µM in assay [1]. The Ratio IC50 in the assay listed under Homo sapiens is 1.

In the case of `COc1cc(O)c(-c2c(O)cc(OC)c3c2C=C[C@](C)(CCC2=C(C)CCCC2(C)C)O3)c2c1O[C@](C)(CCC1=C(C)CCCC1(C)C)C=C2`, the IC50 in assay [2] stood at 6 µM; in assay [1], 1 µM. The Ratio IC50 in the assay filed under Homo sapiens stood at 5.9.

Regarding `COc1cc(OC(C)=O)c(-c2c(OC(C)=O)cc(OC)c3c2C=C[C@@](C)(CCC2=C(C)CCCC2(C)C)O3)c2c1O[C@](C)(CCC1=C(C)CCCC1(C)C)C=C2`, the IC50 is greater than 50 µM in assay [2] and 65 µM in assay [1].

Regarding `COc1cc(OC(C)=O)c(-c2c(OC(C)=O)cc(OC)c3c2C=C[C@](C)(CCC2=C(C)CCCC2(C)C)O3)c2c1O[C@](C)(CCC1=C(C)CCCC1(C)C)C=C2`, the IC50 in assay [2] was 37 µM; in assay [1], 7.3 µM. In addition, in the assay listed under Homo sapiens, the Ratio IC50 worked out at 5.
